≈ marks a conversion by molar mass, not a printed value. Where “and” joins values, the source holds several entries; their conditions need not be identical. Equal values may be shown once. Read-outs that look alike come from different tables or passages of the source. Bridge positions count the residues as written; N and C are the ends. Square brackets hold non-standard residues; d marks the D form. Peptide text beside a SMILES is read from it. * marks the point of attachment. X1 = CC[C@H](C)CCCCC(=O)*; Dab = NCC[C@H](N)C(=O)O
Assays:
[1] = stored plasma samples; to be estimated within four months; ref [17]; cited from earlier work
[2] = assay type: in vivo, human; conditions: for AUC after 5th dose: individual patients, steady state, plasma, AUC0-8; for average steady-state concentration (Css, avg) of formed colistin, median: six patients receiving 2 MU q8h, no loading dose
Method in brief: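 CMS was given by 1-h i.v. infusion every 8 h. Heparinized venous blood was drawn pre-dose, at end of infusion, then 30 min and 1.5, 2, 4, 6, 8 h after dose 1 and dose 5 (steady state). Plasma (200 μl) was stored at −80°C. CMS was acid-hydrolysed (5% formic acid, 30 min), and colistin A+B were quantified by UHPLC-MS/SRM against a reserpine internal standard. Values are total colistin, with outliers omitted.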

[3] = system: Acinetobacter baumannii; assay: MIC for colistin by E-test; assay type: cell-based; conditions: isolate of the individual patient
Method in brief: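 Organisms came from positive cultures of ICU patients with MDR Gram-negative bloodstream infection and were identified and susceptibility-tested. Colistin MIC for each patient's isolate was determined by E-test per the manufacturer's instructions.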

[4] = system: MDR Gram-negative infections; assay: Bacteriological profile and clinical outcome of patients on colistin monotherapy; assay type: in vivo, human; conditions: 1-2 MU i.v. every 8 h
Method in brief: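 ICU patients >12 yr with normal renal function and bloodstream infection by an MDR Gram-negative organism susceptible only to colistin. They received colistin monotherapy as CMS by 1-h i.v. infusion every 8 h, without a loading dose, for […]. Follow-up cultures were taken. Exclusions were expected survival <72 h, pregnancy, burns >20% of body surface, and cystic fibrosis.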

[5] = cited from earlier work

| Compound | stability in stored samples (conversion of CMS to colistin) [1] | terminal half-life, range ([2]; 2 MU i.v. every 8 h, after 1st dose) [h] | terminal half-life, range ([2]; 2 MU i.v. every 8 h, after 5th dose) [h] | AUC after 5th dose ([2]; 1 MU i.v. every 8 h) | AUC after 5th dose ([2]; 2 MU i.v. every 8 h) | Vd for a majority of patients ([2]; patients of this study) | average steady-state concentration (Css, avg) of formed colistin, median ([2]; after 1st dose) [mg/L] | average steady-state concentration (Css, avg) of formed colistin, median ([2]; after 5th dose) [mg/L] | MIC [3] [mg/L] | follow up cultures ([4]; all nine patients) | patients who did not survive ([4]; nine patients) [per cent] | apparent terminal t1/2 ([5]; 2 MU dosage regimen, ref Imberti et al [10]) [h] | t1/2 ([5]; after 2.8 MU dosage, ref Markou et al [11]) [h] | Vd ([5]; cystic fibrosis patients, single dose, ref [17]) | Vd ([5]; cystic fibrosis patients, steady state, ref [17]) | Vd ([5]; other Indian study, after both the single dose and at steady state, ref [7]) | Vd ([5]; other studies, ref [10]) [L/kg] |
| --- | --- | --- | --- | --- | --- | --- | --- | --- | --- | --- | --- | --- | --- | --- | --- | --- | --- |
| colistin methanesulphonate [CMS] | unstable |  |  |  |  |  |  |  |  |  |  |  |  |  |  |  |  |
| CC[C@H](C)CCCCC(=O)N[C@@H](CCN)C(=O)N[C@H](C(=O)N[C@@H](CCN)C(=O)N[C@H]1CCNC(=O)[C@H]([C@@H](C)O)NC(=O)[C@H](CCN)NC(=O)[C@H](CCN)NC(=O)[C@H](CC(C)C)NC(=O)[C@@H](CC(C)C)NC(=O)[C@H](CCN)NC1=O)[C@@H](C)O [colistin] (X1-[Dab]T[Dab][Dab][Dab][dL]L[Dab][Dab]T; lactam 4-C) |  | 4.7 to 9.84 | 2.72 to 8.5 | 5.4 mg·h/L and 8.5 mg·h/L and 3.5 mg·h/L | 15.8 mg·h/L and 6.0 mg·h/L and 4.4 mg·h/L | more than 1.0 l/kg | 0.57 | 0.72 | 0.125 (≈ 0.107 µM) | sterile | 30 | 5.9 ± 2.6 | 7.4 ± 1.7 | 0.09 (0.02) l/kg | 0.09 (0.03) l/kg | 0.3 (0.2-0.5) l/kg | 1.5 ± 1.1 |
